Screens (PubChem)
DAX1 inh-1: DAX1 (NR0B1) inhibition, primary screen; inhibition, % at 6.8 µM; HEK293T StAR-luciferase reporter, SF-1/DAX-1 repression relief; 1.1% of 370,000 active;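 active = inhibition above the mean over all tested compounds plus 3 SD, cut at about 3.6% in these data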;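 also: 0% = DAX-1 cells with DMSO and 100% = cells lacking DAX-1 with DMSO; higher inhibition means more luminescence from relief of DAX-1 repression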
NR2E3 ag-1: agonists of human nuclear receptor NR2E3. Q9Y5X4. GST-NR2E3/biotin-RetCOR TR-FRET, 1536-well. inhibition of corepressor binding, % at 4.78 µM. 0.12% of 320,000 active;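 active = percent inhibition above the cutoff of mean plus 3 SD of all tested compounds, set per screening campaign, cut at about 20% in these data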;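 also: 0% = DMSO wells and 100% = biotin wells as full block of FRET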
Target sequence (Q9Y5X4 whole entry, looked up): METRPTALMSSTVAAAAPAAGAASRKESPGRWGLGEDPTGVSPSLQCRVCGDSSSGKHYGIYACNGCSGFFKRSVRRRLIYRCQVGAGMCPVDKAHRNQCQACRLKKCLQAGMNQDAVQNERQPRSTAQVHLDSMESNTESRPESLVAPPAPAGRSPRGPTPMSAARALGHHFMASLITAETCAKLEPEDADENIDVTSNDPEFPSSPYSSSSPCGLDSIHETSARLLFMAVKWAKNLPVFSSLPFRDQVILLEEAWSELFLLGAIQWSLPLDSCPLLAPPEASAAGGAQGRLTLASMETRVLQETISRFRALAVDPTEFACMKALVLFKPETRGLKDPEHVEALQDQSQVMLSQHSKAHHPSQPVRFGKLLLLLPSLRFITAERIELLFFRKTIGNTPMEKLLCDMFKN
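system = GST-tagged NR2E3 plus biotinylated RetCOR corepressor | input = 1.35 nM GST-NR2E3 | also added = 7 nM biotin-RetCOR | schedule = 5 h incubation at 4 °C | measured by = TR-FRET with europium anti-GST and streptavidin-D2, 340 nm excitation | read-out = percent loss of FRET ratio relative to control wells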
GASC-1 inh: human JMJD2C demethylase inhibition; Q9H3R0; 0.069% of 330,000 active; inhibition, % at 2.35 µM; GST-JMJD2C(1-420) H3K9me3 demethylation, DELFIA europium; AID 2099;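 active = more than half of a compound's replicate wells show inhibition beyond 50%, single wells judged on their own value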;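 also: signal counts dimethyl H3K9 product captured on neutravidin plate; 0% = median of DMSO wells and 100% = 0.3 times that DMSO median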
DAX1 inh-2: inhibitors of human orphan nuclear receptor DAX1 (NR0B1). 0.99% of 340,000 active. inhibition, % at 6.75 µM. P51843. HEK293 Gal4-DAX1 luciferase reporter, luminescence;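 active = inhibition above the mean over all tested compounds plus 3 SD, cut at about 4.2% in these data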;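 also: 0% = DAX1-transfected cells with DMSO and 100% = empty-vector control cells with DMSO; inhibition shows as a rise in luminescence from relieved DAX1 repression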
Target sequence (P51843 207-470 limits assumed): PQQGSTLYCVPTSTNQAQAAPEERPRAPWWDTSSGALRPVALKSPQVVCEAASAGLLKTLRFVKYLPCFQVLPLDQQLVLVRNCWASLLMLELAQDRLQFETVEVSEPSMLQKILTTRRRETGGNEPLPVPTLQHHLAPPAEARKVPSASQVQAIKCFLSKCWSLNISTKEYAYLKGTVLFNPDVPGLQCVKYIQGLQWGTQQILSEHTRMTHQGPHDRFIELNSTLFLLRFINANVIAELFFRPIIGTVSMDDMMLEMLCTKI
NR2E3 ag-2: activates human NR2E3 receptor; 0.35% of 360,000 active; CHO-S Gal4-NCOR/VP16-NR2E3 two-hybrid, luciferase; AID 602229; Q9Y5X4; inhibition of corepressor binding, % at 3.98 µM;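 active = inhibition above the mean of all tested compounds plus 3 SD, cut at about 70% in these data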;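 also: 0% = DMSO with NR2E3 transfected cells and 100% = cells lacking NR2E3 construct; higher means lower luciferase signal from less NR2E3 corepressor binding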
SMARCA2 act: activators of SMARCA2 function; 1% of 370,000 active; MG213 cells, MMTV-luciferase reporter, dexamethasone, overnight; activation, % at 9.1 µM; AID 652017; in the data active = activation above about 7.8%;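 also: 0% = vehicle wells and 100% = reference activator wells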
SMARCA2 act conf: confirmation of SMARCA2 (BRM) function activators. shares compounds with SMARCA2 act. MG213 cells, MMTV-luciferase with dexamethasone, luminescence, overnight; MG213 cells expressing E1A, Rb sequestered; DMSO wells 0%, reference activator 100%. activation, % at 9.1 µM. 30% of 3,500 active;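 active = activation above its plate's cutoff, the mean activation of tested wells plus 3 SD, cut at about 7.9% in these data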
GAL4-VP16 Luc: counter-screen for SMARCA2 activators: GAL4-VP16 luciferase reporter activation. shares compounds with SMARCA2 act. HEK293 GAL4-VP16 pG5luc reporter, luciferase luminescence; scaled: DMSO wells 0%, SAHA wells 100%. activation, % at 9.1 µM. 41% of 3,500 active. AID 686939;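 active = activation above the solvent-only control well mean plus 3 SD, averaged across control plates, cut at about 5.2% in these data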
Numbers without * were called inactive. This is a sample that favours compounds with a hit; in the whole collection about 3.2% have one here.

Cc1ccc2c(c1)COc1c3ccc(C(=O)NCCO)cc3nn1-2 was read as DAX1 inh-1 1.4, NR2E3 ag-1 -0.2, GASC-1 inh -1.6, DAX1 inh-2 2.0, NR2E3 ag-2 -131.6 and SMARCA2 act 5.6.
`O=C(NC(=S)Nc1ccccn1)c1ccco1` gave DAX1 inh-1 1.9, NR2E3 ag-1 1.4, GASC-1 inh 1.2, DAX1 inh-2 0.7, NR2E3 ag-2 -106.4, SMARCA2 act 8.8*, SMARCA2 act conf 12.4* and GAL4-VP16 Luc 8.6*.
`COc1ccc(-c2cc(CNc3nc(NC(C)C)nc4cc(-c5ccccc5)sc34)on2)cc1` gave DAX1 inh-1 0.0, NR2E3 ag-2 6.2, SMARCA2 act 11.7*, SMARCA2 act conf 3.1 and GAL4-VP16 Luc 4.0.
Screening CC[C@@H]1[C@H]2CCCC(=O)N3CC[C@@H](C[C@@H]1OC(=O)NCc1ccccc1)[C@@H]23 returned DAX1 inh-1 -0.4, NR2E3 ag-1 1.6, GASC-1 inh 9.5, DAX1 inh-2 0.2, NR2E3 ag-2 1.0 and SMARCA2 act 0.1.
For C[C@H]1COc2cccc(N3CCSCC3)c2S(=O)(=O)N1C the results were DAX1 inh-1 -0.9 and SMARCA2 act -2.4.
Cc1ccc(/C=C\c2nccc3c2[nH]c2ccccc23)cc1 was read as DAX1 inh-1 4.5*, NR2E3 ag-1 1.1, GASC-1 inh -12.8, DAX1 inh-2 2.1, NR2E3 ag-2 -79.7, SMARCA2 act 10.2*, SMARCA2 act conf 7.6 and GAL4-VP16 Luc 8.1*.
For CCOC(=O)[C@]12CCCC3=C1N(CCC3)C(=O)[C@@H](CC(=O)NCc1ccc(OC)c(OC)c1)C2 the results were DAX1 inh-1 1.8, SMARCA2 act 8.0*, SMARCA2 act conf -1.4 and GAL4-VP16 Luc -0.3.
O=[N+]([O-])c1nn(-c2ccccc2)n(O)c1=NCCc1ccccc1 was read as DAX1 inh-1 0.1, NR2E3 ag-1 -0.7, GASC-1 inh 2.5, DAX1 inh-2 1.0, NR2E3 ag-2 -42.7, SMARCA2 act 11.2*, SMARCA2 act conf 5.6 and GAL4-VP16 Luc 2.8.
Screening COc1ccc(N2C(=O)C3C(C2=O)C(C(=O)c2ccc(Cl)cc2)N2CCCC32)cc1 (stereo not drawn) returned DAX1 inh-1 -0.1, NR2E3 ag-1 1.5, GASC-1 inh 11.8, DAX1 inh-2 0.9, NR2E3 ag-2 -2.7, SMARCA2 act 12.3*, SMARCA2 act conf 2.2 and GAL4-VP16 Luc -1.4.
COc1ccc(Cn2ccc3ccc(-c4ccc5ccn(C(=O)c6ccc(C)cc6)c5c4)cc32)cc1 was read as DAX1 inh-1 -0.8 and SMARCA2 act -0.1.
Cn1cccc1C=NNC(=O)c1cc(-c2ccc(Cl)cc2)n[nH]1 was read as DAX1 inh-1 0.3 and SMARCA2 act -1.5.
`CN(Cc1cc([N+](=O)[O-])c2cccnc2c1O)C1CCCCC1` gave NR2E3 ag-1 -1.9 and GASC-1 inh -15.6.
For O=C(OCC(=O)N1CCN(S(=O)(=O)c2ccc(Cl)cc2)CC1)c1ccc([N+](=O)[O-])o1 the results were DAX1 inh-1 -0.3, NR2E3 ag-1 0.4, GASC-1 inh 24.4, DAX1 inh-2 -0.4, NR2E3 ag-2 -19.9, SMARCA2 act 8.9*, SMARCA2 act conf 2.6 and GAL4-VP16 Luc 4.2.
For CCN(CC)CCN1C(=O)C(=O)/C(=C(/O)c2cnn(-c3ccccc3)c2C)C1c1ccc(C)o1 (stereo not drawn) the results were DAX1 inh-1 1.3, NR2E3 ag-1 -0.8, GASC-1 inh -1.1, DAX1 inh-2 0.5, NR2E3 ag-2 -30.5, SMARCA2 act 12.2*, SMARCA2 act conf 6.2 and GAL4-VP16 Luc 3.0.
C/C(C=Nn1c(-c2ccc(F)cc2)n[nH]c1=S)=C/c1ccco1 was read as DAX1 inh-1 0.4 and SMARCA2 act 3.0.
Screening N#CCC[C@H]1CC[C@]2(CCCN(C(=O)c3ccc4ccccc4n3)C2)O1 returned DAX1 inh-1 0.5 and SMARCA2 act -1.9.
Screening Cn1ccnc1C(O)(c1ccccc1)c1nccn1C returned DAX1 inh-1 -0.8, NR2E3 ag-1 3.0, GASC-1 inh 2.9, DAX1 inh-2 -0.3, NR2E3 ag-2 -19.6 and SMARCA2 act -2.5.
O=C(NCC1CCN(C(=O)C(=O)c2cccs2)CC1)c1ccc2c(c1)CCO2 was read as DAX1 inh-1 0.0 and SMARCA2 act -3.7.
`O=S(=O)(NNc1ccc(Cl)nn1)c1ccc(F)cc1` gave DAX1 inh-1 -0.7, NR2E3 ag-1 -4.0, GASC-1 inh 23.2, DAX1 inh-2 -0.4, NR2E3 ag-2 -6.3, SMARCA2 act 8.4*, SMARCA2 act conf 1.4 and GAL4-VP16 Luc 1.1.
Screening COc1cc2c(c(OC)c1OC)-c1ccc(N(C)CC(OC)OC)c(=O)cc1[C@@H](NC(C)=O)CC2 returned DAX1 inh-1 0.4, NR2E3 ag-1 -1.8, GASC-1 inh 11.9, DAX1 inh-2 -1.1, NR2E3 ag-2 -8.2 and SMARCA2 act 1.0.
For O=C(Cn1cc(/C=C\[N+](=O)[O-])c2ccccc21)Nc1ccccc1 the results were DAX1 inh-1 -1.2, NR2E3 ag-1 -3.4, GASC-1 inh -7.7, DAX1 inh-2 -0.7, NR2E3 ag-2 -12.5, SMARCA2 act 17.0*, SMARCA2 act conf 10.0* and GAL4-VP16 Luc 0.8.
Clc1ccc2oc(-c3ccccc3)cc(=NCCCN3CCOCC3)c2c1 was read as DAX1 inh-1 2.2, DAX1 inh-2 1.7, NR2E3 ag-2 -100.8, SMARCA2 act 16.7*, SMARCA2 act conf 14.5* and GAL4-VP16 Luc 5.6*.
Screening COc1ccc(Nc2nc(C)c(-c3ccccc3)s2)cc1 returned DAX1 inh-1 1.5, NR2E3 ag-1 -0.2, GASC-1 inh -0.5, DAX1 inh-2 0.9, NR2E3 ag-2 -84.7, SMARCA2 act 10.6*, SMARCA2 act conf 4.5 and GAL4-VP16 Luc 5.9*.
Screening COc1ccc2c(C)cc(N3CCOCC3)nc2c1 returned DAX1 inh-1 0.5, NR2E3 ag-1 -0.4, GASC-1 inh 62.4, DAX1 inh-2 0.0, NR2E3 ag-2 -37.5 and SMARCA2 act 0.8.
